The results in this text go back to ChEMBL document CHEMBL4330096, “Discovery of potent and selective 5-azaindazole inhibitors of leucine-rich repeat kinase 2 (LRRK2) - Part 1” (Bioorg Med Chem Lett, 2019).

In general, IC50 refers to the concentration at which inhibition is half-maximal. In general, logD refers to the decadic logarithm of the distribution of all forms, ionised or not, between an organic phase and buffer at a given pH.

Series [1] has as its target Leucine-rich repeat serine/threonine-protein kinase 2 (Homo sapiens, UniProt Q5S007, G2019S). The series is described as follows: Inhibition of recombinant human GST-tagged LRRK2 G2019S mutant catalytic domain (970 to 2527 residues) expressed in baculovirus expression system by radiometric assay.
Series [2] can be described thus: Stability in human liver microsomes assessed as compound turnover rate measured after 40 mins. In kind it is ADME, Microsome. The conditions noted are these: read-out: Drug metabolism. In outline: (§1)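 In vitro incubation of compound with liver microsomes: human (HLM) for 40 min, mouse (MLM) for 30 min. Reported as % turnover of parent compound.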
In general terms: Liver microsomes are vesicles of endoplasmic reticulum, rich in cytochrome P450 enzymes.

The nature of series [3]: Stability in mouse liver microsomes assessed as compound turnover rate measured after 30 mins. In kind it is ADME, Microsome. The conditions noted are these: read-out: Drug metabolism. In outline: as §1
A short description of series [4]: Lipophilicity, log D of the compound at pH 7.4. Format: physicochemical. The note with it: buffer.
A short description of series [5]: Ratio of drug level in mouse brain to plasma. The conditions noted are these: read-out: BPR. In outline:
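Mice; ratio based on total (not unbound) compound concentrations in brain versus plasma.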

Chain of Leucine-rich repeat serine/threonine-protein kinase 2 (Q5S007 whole entry G2019S, the tested form may be a part): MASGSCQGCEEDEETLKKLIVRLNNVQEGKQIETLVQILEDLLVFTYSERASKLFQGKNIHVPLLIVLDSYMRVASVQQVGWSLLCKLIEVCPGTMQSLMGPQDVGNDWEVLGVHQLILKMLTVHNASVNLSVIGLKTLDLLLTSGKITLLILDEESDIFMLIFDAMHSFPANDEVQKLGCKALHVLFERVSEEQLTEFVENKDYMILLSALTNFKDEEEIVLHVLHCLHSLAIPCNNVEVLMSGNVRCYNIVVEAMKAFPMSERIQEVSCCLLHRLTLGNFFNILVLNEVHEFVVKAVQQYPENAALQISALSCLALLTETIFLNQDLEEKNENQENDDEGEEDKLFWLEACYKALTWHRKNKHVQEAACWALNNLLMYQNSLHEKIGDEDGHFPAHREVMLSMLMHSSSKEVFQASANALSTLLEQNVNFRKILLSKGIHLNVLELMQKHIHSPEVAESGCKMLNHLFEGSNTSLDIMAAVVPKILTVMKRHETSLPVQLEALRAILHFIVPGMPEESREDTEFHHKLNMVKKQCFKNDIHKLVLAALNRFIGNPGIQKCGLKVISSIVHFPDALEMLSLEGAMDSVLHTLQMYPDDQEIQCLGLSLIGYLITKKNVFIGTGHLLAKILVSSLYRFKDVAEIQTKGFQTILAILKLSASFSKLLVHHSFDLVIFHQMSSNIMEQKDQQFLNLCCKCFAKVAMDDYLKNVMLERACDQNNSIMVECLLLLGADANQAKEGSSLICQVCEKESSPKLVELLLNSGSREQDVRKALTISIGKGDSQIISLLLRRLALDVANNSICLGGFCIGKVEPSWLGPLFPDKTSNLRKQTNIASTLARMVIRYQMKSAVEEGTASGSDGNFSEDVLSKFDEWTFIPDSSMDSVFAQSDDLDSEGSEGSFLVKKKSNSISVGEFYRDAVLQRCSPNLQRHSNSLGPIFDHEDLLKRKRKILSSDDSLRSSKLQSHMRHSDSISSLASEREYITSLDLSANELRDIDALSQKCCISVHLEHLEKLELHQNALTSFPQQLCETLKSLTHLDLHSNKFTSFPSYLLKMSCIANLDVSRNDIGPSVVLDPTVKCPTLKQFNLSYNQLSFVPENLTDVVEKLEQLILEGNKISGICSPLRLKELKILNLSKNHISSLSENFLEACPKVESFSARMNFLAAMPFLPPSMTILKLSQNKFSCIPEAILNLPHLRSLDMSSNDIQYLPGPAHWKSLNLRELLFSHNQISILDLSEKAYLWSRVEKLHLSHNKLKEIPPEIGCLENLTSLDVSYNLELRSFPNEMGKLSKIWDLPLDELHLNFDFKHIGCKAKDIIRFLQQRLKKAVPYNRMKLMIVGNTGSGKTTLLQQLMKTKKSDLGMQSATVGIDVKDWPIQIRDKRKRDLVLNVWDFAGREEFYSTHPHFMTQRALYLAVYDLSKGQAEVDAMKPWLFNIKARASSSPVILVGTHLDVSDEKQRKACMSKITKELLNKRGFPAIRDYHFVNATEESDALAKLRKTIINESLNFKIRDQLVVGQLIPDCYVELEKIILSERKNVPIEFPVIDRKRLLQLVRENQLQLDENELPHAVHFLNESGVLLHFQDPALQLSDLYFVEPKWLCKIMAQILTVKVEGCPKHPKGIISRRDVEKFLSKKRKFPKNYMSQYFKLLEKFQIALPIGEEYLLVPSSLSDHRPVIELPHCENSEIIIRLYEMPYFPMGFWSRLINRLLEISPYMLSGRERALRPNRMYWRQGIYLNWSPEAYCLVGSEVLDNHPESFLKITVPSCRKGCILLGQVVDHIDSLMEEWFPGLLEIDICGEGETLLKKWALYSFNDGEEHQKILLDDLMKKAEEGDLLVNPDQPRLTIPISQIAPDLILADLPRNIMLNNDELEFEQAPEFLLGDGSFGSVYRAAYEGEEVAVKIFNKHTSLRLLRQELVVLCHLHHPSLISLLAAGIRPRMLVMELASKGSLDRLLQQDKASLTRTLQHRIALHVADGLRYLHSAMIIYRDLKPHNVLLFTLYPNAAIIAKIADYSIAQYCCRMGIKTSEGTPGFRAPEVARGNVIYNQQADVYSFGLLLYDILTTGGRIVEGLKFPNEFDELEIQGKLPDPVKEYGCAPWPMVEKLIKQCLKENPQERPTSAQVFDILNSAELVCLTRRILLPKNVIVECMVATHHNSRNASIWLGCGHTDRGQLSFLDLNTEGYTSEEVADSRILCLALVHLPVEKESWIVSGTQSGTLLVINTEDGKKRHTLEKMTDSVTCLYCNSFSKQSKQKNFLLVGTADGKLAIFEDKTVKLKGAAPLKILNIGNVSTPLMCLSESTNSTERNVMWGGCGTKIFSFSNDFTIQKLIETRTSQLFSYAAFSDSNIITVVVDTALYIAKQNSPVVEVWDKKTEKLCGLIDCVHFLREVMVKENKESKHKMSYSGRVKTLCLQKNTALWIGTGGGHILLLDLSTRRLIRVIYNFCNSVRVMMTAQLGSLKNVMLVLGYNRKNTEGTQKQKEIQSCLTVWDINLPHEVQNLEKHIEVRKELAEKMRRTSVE

Consider `CCOc1nccc2[nH]nc(C)c12`, for which the IC50 in series [1] was 440 nM.

On to `CC(C)Cn1cc(-c2n[nH]c3ccnc(OC4CCOCC4)c23)cn1`, for which, in series [1], the IC50 was determined as 15 nM.

In the case of `Cc1n[nH]c2ccnc(OC3CCC3)c12`, the metabolised at 40 min in series [2] stood at 22%. Moreover, the metabolised at 0.5 h in series [3] turned out to be 41%. In series [1], the IC50 amounted to 170 nM.

For the compound `CC[C@H](C)Nc1nccc2[nH]nc(C)c12`, the metabolised at 40 min in series [2] turned out to be 6%. In addition, in series [3], the metabolised at 0.5 h worked out at 9%. Besides, the IC50 in series [1] is 300 nM.

Regarding `Cc1n[nH]c2ccnc(OC(C)C)c12`, the metabolised at 40 min in series [2] is 2%. For the same compound, the metabolised at 0.5 h in series [3] is 24%. Further, the IC50 in series [1] came to 68 nM.

As to `CC(C)n1cc(-c2n[nH]c3ccnc(OC4CCCCC4)c23)cn1`, in series [2], the metabolised at 40 min is 36%. Also, in series [3], the metabolised at 0.5 h was determined as 66%. The compound also returned a logD in series [4] of 3.7. Also, the IC50 in series [1] stood at 2 nM.

On to `Cc1noc2ccnc(NC3CCCCC3)c12`, for which the IC50 in series [1] was > 10000 nM.

On to `Cc1n[nH]c2cncc(NC3CCCCC3)c12`, for which the concentration for half-maximal inhibition (IC50) in series [1] is 770 nM.

As to `Cc1nn(C)c2ccnc(NC3CCCCC3)c12`, the IC50 in series [1] is > 10000 nM.

For `Cc1n[nH]c2ccnc(NC3CCCC3)c12`, in series [2], the metabolised at 40 min came out at 2%. Moreover, the metabolised at 0.5 h in series [3] turned out to be 10%. Further, the IC50 in series [1] came to 410 nM.

Take `Cc1n[nH]c2ccnc(O[C@@H]3CCOC3)c12`: in series [2], the metabolised at 40 min came to 0%. The metabolised at 0.5 h in series [3] is 13%. Further, the IC50 in series [1] turned out to be 250 nM.

On to `Cc1n[nH]c2ccnc(Nc3ccc(Cl)cc3)c12`, for which the IC50 in series [1] came to 390 nM.

As to `Cc1c[nH]c2ccnc(NC3CCCCC3)c12`, the IC50 in series [1] was > 10000 nM.

Turning to `Cc1n[nH]c2ccnc(NC(C)C)c12`, in series [1], the IC50 stood at 880 nM.

In the case of `Cc1n[nH]c2ccnc(NC3CCOCC3)c12`, in series [2], the metabolised at 40 min turned out to be 0%. For the same compound, the Kp in series [5] is 1.6. Moreover, the metabolised at 0.5 h in series [3] was 4%. The compound further displayed a logD in series [4] of 1.2. Further, the IC50 in series [1] came to 190 nM.

In the case of `Cn1cc(-c2n[nH]c3ccnc(NC4CCCCC4)c23)cn1`, the metabolised at 40 min in series [2] came out at 21%. Besides, the metabolised at 0.5 h in series [3] was found to be 19%. The logD in series [4] stood at 2.7. Further, the IC50 in series [1] is 130 nM.

As for `c1cc2[nH]nc(-c3cnn(C4CCCC4)c3)c2c(OC2CCOCC2)n1`, the IC50 in series [1] was found to be 4 nM.

Turning to `Cc1n[nH]c2ccnc(OC3CCN(C)CC3)c12`, the IC50 in series [1] worked out at 1900 nM.

Turning to `CC(C)n1cc(-c2n[nH]c3ccnc(NC4CCCCC4)c23)cn1`, the metabolised at 40 min in series [2] was determined as 23%. Besides, in series [3], the metabolised at 0.5 h stood at 43%. Moreover, the logD in series [4] turned out to be 3.2. Also, the IC50 in series [1] stood at 110 nM.

With `Cc1n[nH]c2ccnc(NCC3CC3)c12`, in series [1], the half-maximal inhibitory concentration (IC50) was 2400 nM.

Regarding `Cc1n[nH]c2ccnc(N3CCOCC3)c12`, in series [1], the IC50 is 3000 nM.

Take `c1cc(-c2n[nH]c3ccnc(NC4CCOCC4)c23)cc(N2CCOCC2)n1`: in series [2], the metabolised at 40 min was 17%. In addition, the metabolised at 0.5 h in series [3] was 11%.

Consider `Cc1n[nH]c2ccnc(OC3CCCC3)c12`, for which, in series [2], the metabolised at 40 min was determined as 31%. Further, in series [3], the metabolised at 0.5 h stood at 42%. Moreover, the IC50 in series [1] was 86 nM.

As for `Cc1n[nH]c2ccnc(NCc3ccc(Cl)cc3)c12`, the IC50 in series [1] came out at 4900 nM.

Regarding `Cc1ccc(Nc2nccc3[nH]nc(C)c23)cc1`, the metabolised at 40 min in series [2] is 13%. Also, the metabolised at 0.5 h in series [3] amounted to 28%. Moreover, the IC50 in series [1] amounted to 97 nM.

Consider `Cc1n[nH]c2ccnc(Nc3cnn(C)c3)c12`, for which the IC50 in series [1] was 830 nM.

With `c1cc2[nH]nc(-c3cnn(C4CCCC4)c3)c2c(NC2CCOCC2)n1`, the IC50 in series [1] is 170 nM.

For `CC(C)Cn1cc(-c2n[nH]c3ccnc(NC4CCOCC4)c23)cn1`, the IC50 in series [1] is 410 nM.

As to `Cc1n[nH]c2ccnc(NC3CCC3)c12`, the IC50 in series [1] came out at 530 nM.

On to `Cc1n[nH]c2ccnc(N(C)C3CCCCC3)c12`, for which the IC50 in series [1] turned out to be 1600 nM.

Regarding `Cc1n[nH]c2ccnc(NC3CC3)c12`, the IC50 in series [1] is 4700 nM.

With `Cc1n[nH]c2ccnc(Nc3cccnc3)c12`, in series [1], the IC50 is > 10000 nM.
